Screening results: PubChem, several laboratories
Hits are enriched below; roughly 5.1% of the tested compounds scored in any of these assays.
STAT1 act: STAT1 signaling activators, primary screen, cell-based, HTS, luciferase reporter. NIH 3T3 STAT1-luciferase reporter, IFN-gamma, luminescence; 100% = IFN-gamma alone, no compound. activation (% of control), % at 5.5 µM. 200,000 tested, 2.6% active. AID 932, 2007;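 active means activation above the screen-wide mean activation plus 3 SD, cut at about 130% in these data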;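 further: raw ratio to IFN-gamma control signal so 100% means no change and 0% no light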
STAT3 act: IL-6 driven STAT3 reporter potentiators, primary screen, U3A cells, luciferase, luminescence, MLSCN library; IL-6 STAT3-luciferase reporter; 100% = signal with IL-6 EC80 alone; activation (% of control), % at 5.6 µM; 190,000 tested, 0.91% active; AID 871, 2007;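 active means activation above the screen-wide mean of compound activation plus 3 SD, cut at about 130% in these data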;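 further: 0% = background luminescence of wells with medium and substrate only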
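Material: human U3A cells carrying STAT3-luciferase construct. Measured by: reporter luminescence signal. Timing: compound 1 h, then IL-6 6 h at 37 °C.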
NF-kB neuron act: activators of NF-kB expression in neurons, primary screen, cell-based, HTS | fold change at 12.5 µM | human neuronal cells, NF-kB reporter expression; active compounds read high | 190,000 tested, 1.6% active; in the data active means fold change above about 3.3
APP 5'UTR act: activators of APP 5'UTR luciferase reporter, primary screen, SH-SY5Y cells; activation, % at 2 µM; SH-SY5Y APP 5'UTR luciferase reporter, luminescence; zero percent = DMSO vehicle wells; AID 1276, 2008; 190,000 tested, 1% active;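 active means activation above a set limit, based on mean plus 3 SD of controls, cut at about 140% in these data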
STAT3 inh-1: IL-6 driven STAT3 reporter inhibitors, primary screen, U3A cells, luciferase, luminescence, MLSCN library | IL-6 STAT3-luciferase reporter; host cell line lacks STAT1 | inhibition, % at 5.5 µM | 190,000 tested, 0.89% active;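 active means inhibition above the mean inhibition across all screened compounds plus 3 SD, cut at about 44% in these data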;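 further: 0% = DMSO only wells and 100% = 100 µM nifuroxazide control wells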
STAT1 inh: STAT1 signaling inhibitors, primary screen, cell-based, HTS, luciferase reporter. 200,000 tested, 0.35% active. inhibition, % at 5.5 µM. AID 920, 2007. NIH 3T3 STAT1-luciferase reporter, IFN-gamma, luminescence;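 active means inhibition above a set limit, the mean inhibition across all tested compounds plus 3 SD, cut at about 34% in these data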;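 further: 0% = IFN-gamma with DMSO and 100% = IFN-gamma with 300 µM nifuroxazide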
STAT3 inh-2: STAT3 reporter inhibitors, retest of hits, confirmation, U3A cells, luciferase, luminescence; shares compounds with STAT3 inh-1; inhibition, % at 5.7 µM; AID 1265, 2008; IL-6 STAT3 luciferase reporter; cell line lacks STAT1; 1,200 tested, 45% active;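 active means inhibition above the hit cutoff computed for the primary STAT3 screen, cut at about 44% in these data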;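 further: 0% = IL-6 plus DMSO and 100% = IL-6 plus nifuroxazide control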
NFkB inh STAT3ct: NF-kB reporter inhibitors in human cells, confirmation, counter-screen for STAT3 inhibitor project, cell-based, HEK293T, luciferase, TNF-alpha stimulus | shares compounds with STAT3 inh-1 | TNF-alpha induced | inhibition, % at 5.7 µM | 1,200 tested, 36% active | AID 1308, 2008;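 active means inhibition above the mean of solvent-only control wells plus 3 SD, cutoff set per campaign, cut at about 13% in these data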;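 further: 0% = TNF-alpha with DMSO and 100% = TNF-alpha with MG high control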
STAT1 inh STAT3c: STAT1 reporter inhibitors, IFN-gamma induced, confirmation, counter-screen for STAT3 inhibitor project, cell-based, NIH 3T3, luciferase luminescence; shares compounds with STAT3 inh-1; NIH 3T3 STAT1-luciferase reporter; inhibition, % at 5.7 µM; 1,200 tested, 27% active; AID 1317, 2008;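 active means inhibition above the mean plus 3 SD of solvent-only control wells, limit set per screening run, cut at about 16% in these data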;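 further: 0% = DMSO with IFN-gamma and 100% = nifuroxazide control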
STAT1 act conf: STAT1 signaling activators, confirmation, cell-based, HTS, luciferase reporter | shares compounds with STAT1 act | NIH 3T3 STAT1-luciferase reporter, IFN-gamma potentiation, luminescence; 100% = IFN-gamma EC80 alone, no compound | activation (% of control), % at 5.7 µM | 1,200 tested, 97% active;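 active means activation above a set limit carried over from the earlier primary STAT1 screen, cut at about 140% in these data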;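 further: simple ratio to median IFN-gamma plus DMSO wells so 0% means no light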
NFkB act: NF-kB reporter activators, TNF-alpha stimulated, counter-screen for STAT1 activator project, cell-based, HEK293T, luciferase luminescence; shares compounds with STAT1 act; 100% = TNF-alpha with vehicle only; activation (% of control), % at 5.7 µM; 1,200 tested, 43% active; AID 1306, 2008;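 active means activation above the mean of solvent-only control wells plus 3 SD, set per campaign, cut at about 130% in these data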;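 further: TNF-alpha given at a submaximal dose yielding about 80% of full reporter signal; values are well signal over median control so 100% means no change and 0% no light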
STAT3 act STAT1c: STAT3 reporter activation by STAT1 hits, confirmation, counter-screen for STAT1 activator project, U3A cells, luciferase, luminescence; shares compounds with STAT1 act; IL-6; cells lack STAT1; 100 = IL-6 alone, no compound effect; activation (% of control), % at 5.7 µM; 1,200 tested, 46% active; AID 1316, 2008;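 active means activation above the solvent-only control well mean plus 3 SD, set per plate batch, cut at about 110% in these data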;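 further: 0% = no luminescence and 100% = median IL-6 plus DMSO wells; higher means more STAT3 reporter activation so hits are non-selective activators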
The depositor's hits bear a star.

Screening O=C(NC1CC1)c1cc2c(s1)-c1ccccc1OC2 returned STAT1 act 120, STAT3 act 46, NF-kB neuron act 1.9, APP 5'UTR act 75, STAT3 inh-1 71*, STAT1 inh -22, STAT3 inh-2 63*, NFkB inh STAT3ct -7 and STAT1 inh STAT3c -42.
CCc1ccc(NC(=O)c2cc(C)on2)cc1 was read as STAT1 act 115, STAT3 act 63, NF-kB neuron act 5.8*, APP 5'UTR act 200*, STAT3 inh-1 49*, STAT1 inh -17, STAT3 inh-2 12, NFkB inh STAT3ct -34 and STAT1 inh STAT3c -87.
`Cc1c(C(C)C)c(=O)n(-c2ccc(S(=O)(=O)N3CCOCC3)cc2)n1C` gave STAT1 act 96, STAT3 act 103, NF-kB neuron act 1.1, APP 5'UTR act -12, STAT3 inh-1 -1 and STAT1 inh 2.
For C/C(=N\NC(=O)c1c(Br)c(C)nn1C)c1cccc(NC(=O)c2ccccc2F)c1 the results were STAT1 act 104, STAT3 act 85, NF-kB neuron act 1.2, APP 5'UTR act -12, STAT3 inh-1 18 and STAT1 inh -5.
Screening Cc1ccc(CN(C)CC(=O)Nc2ccc3c(c2)CCC3)cc1 returned STAT1 act 100, STAT3 act 102, NF-kB neuron act 1, APP 5'UTR act -5, STAT3 inh-1 3 and STAT1 inh -1.
`Cc1cc(N2CCCCC2)nc(NCc2ccccc2)n1` gave STAT1 act 79, STAT3 act 69, NF-kB neuron act 0.83, APP 5'UTR act -6, STAT3 inh-1 46*, STAT1 inh 23, STAT3 inh-2 25, NFkB inh STAT3ct -9 and STAT1 inh STAT3c 21*.
`C/C(N)=C(/C#N)C(=O)COC(=O)c1cc(C)n(-c2ccc(F)cc2)c1C` gave STAT1 act 154*, STAT3 act 106, NF-kB neuron act 1.9, APP 5'UTR act 19, STAT3 inh-1 -3, STAT1 inh -58, STAT1 act conf 173*, NFkB act 121 and STAT3 act STAT1c 153*.
`Cc1cccc(NS(=O)(=O)c2c(C)noc2C)c1` gave STAT1 act 99, STAT3 act 92, NF-kB neuron act 1.1, APP 5'UTR act -8, STAT3 inh-1 12 and STAT1 inh -1.
Screening COc1ccc(/C=C2/SC(=S)N(CCC(=O)O)C2=O)cc1 returned STAT1 act 84, STAT3 act 52, NF-kB neuron act 0.49, APP 5'UTR act -50, STAT3 inh-1 57*, STAT1 inh 17, STAT3 inh-2 57*, NFkB inh STAT3ct 32* and STAT1 inh STAT3c 12.
Clc1ccc(-c2nc(-c3ccccn3)no2)cc1Cl was read as STAT1 act 106, STAT3 act 45, NF-kB neuron act 3, APP 5'UTR act 117, STAT3 inh-1 71*, STAT1 inh -7, STAT3 inh-2 33, NFkB inh STAT3ct 14* and STAT1 inh STAT3c -31.
`CC(=O)Nc1ccc(-c2csc(Nc3ccc(Cl)cn3)n2)cc1` gave STAT1 act 118, STAT3 act 60, NF-kB neuron act 1.2, APP 5'UTR act 28, STAT3 inh-1 52*, STAT1 inh -20, STAT3 inh-2 46*, NFkB inh STAT3ct 5 and STAT1 inh STAT3c -18.
CC(=O)c1cc(C(=O)Nc2ccc(C(=O)O)cc2)oc1C was read as STAT1 act 92, STAT3 act 95, NF-kB neuron act 1.3, APP 5'UTR act 15, STAT3 inh-1 7 and STAT1 inh 2.
Screening CC1CC(C)(C)Nc2ccc(OC(=O)c3ccco3)cc21 (centres undefined) returned STAT1 act 82, STAT3 act 53, NF-kB neuron act 2.2, APP 5'UTR act -30, STAT3 inh-1 62*, STAT1 inh 20, STAT3 inh-2 31, NFkB inh STAT3ct 25* and STAT1 inh STAT3c 11.
COc1ccccc1C(=O)NCc1ccc(-c2nc3ccccc3s2)cc1 was read as STAT1 act 91, STAT3 act 56, NF-kB neuron act 0.6, APP 5'UTR act 34, STAT3 inh-1 51*, STAT1 inh 9, STAT3 inh-2 -17, NFkB inh STAT3ct 9 and STAT1 inh STAT3c -81.
Screening c1ccc(-c2noc(-c3ccc4ccccc4c3)n2)cc1 returned STAT1 act 151*, STAT3 act 54, NF-kB neuron act 3, APP 5'UTR act 150*, STAT3 inh-1 57*, STAT1 inh -56, STAT3 inh-2 0, NFkB inh STAT3ct 11, STAT1 inh STAT3c -89, STAT1 act conf 184*, NFkB act 76 and STAT3 act STAT1c 91.
CN1CCN(c2nc(-c3ccco3)cc(C(F)(F)F)n2)CC1 was read as STAT1 act 98, STAT3 act 84, NF-kB neuron act 1.2, APP 5'UTR act 1, STAT3 inh-1 23 and STAT1 inh 2.
